The subject of assay [1] is A549. The assay can be described thus: Cytotoxicity against human A549 cells after 96 hrs by SRB assay. It is filed as functional, cell-based. In outline: (§1)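 Monolayer cultures in RPMI 1640 with 10% heat-inactivated FBS and penicillin/streptomycin, 37 °C, 5% CO2. Exponentially growing cells were seeded, then treated 24 h later with serial dilutions (0–30 µM; DMSO or DMF ≤0.5% final) for 96 h. Cells were fixed with 10% TCA at 4 °C, stained with 0.4% SRB and solubilized in 10 mM Tris base; A570 was read. IC50 came from semi-log dose–response curves, ≥3 independent experiments.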

In assay [2] the test system is HCT-116. The assay can be described thus: Cytotoxicity against human HCT116 cells after 96 hrs by SRB assay. In kind it is functional, cell-based. An outline of the steps:
as §1

Assay [3] concerns MCF7. The assay can be described thus: Cytotoxicity against human MCF7 cells after 96 hrs by SRB assay. It is filed as functional, cell-based. In outline: as §1
For assay [4], the system named is A-431. The assay can be described thus: Cytotoxicity against human A431 cells after 96 hrs by SRB assay. In kind it is functional, cell-based. An outline of the steps:
as §1

Assay [5] is described as follows: Cytotoxicity against human 518A2 cells after 96 hrs by SRB assay. In kind it is functional, cell-based. In outline:
as §1

The subject of assay [6] is HCT-8. Put plainly: Cytotoxicity against human HCT8 cells after 96 hrs by SRB assay. In kind it is functional, cell-based. An outline of the steps:
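Monolayers in RPMI 1640 with 10% heat-inactivated FBS and penicillin/streptomycin, 37 °C, 5% CO2. Seeded day 0 and exposed 24 h later to serial dilutions (0–30 µM; DMSO or DMF ≤0.5% final) for 96 h. Cells were then fixed with 10% TCA at 4 °C, stained with 0.4% SRB, washed with 1% acetic acid and dissolved in 10 mM Tris, and A570 was read. IC50 from semi-log dose–response curves, ≥3 independent experiments.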

Assay [7] can be described thus: Cytotoxicity against human Lipo cells after 96 hrs by SRB assay. In kind it is functional, cell-based. An outline of the steps:
as §1

The subject of assay [8] is SW-1736. The assay can be described thus: Cytotoxicity against human SW1736 cells after 96 hrs by SRB assay. It is filed as functional, cell-based. An outline of the steps:
as §1

Assay [9] relates to HT-29. The assay can be described thus: Cytotoxicity against human HT-29 cells after 96 hrs by SRB assay. In kind it is functional, cell-based. In outline: as §1
The subject of assay [10] is DLD-1. Put plainly: Cytotoxicity against human DLD1 cells after 96 hrs by SRB assay. In kind it is functional, cell-based. In outline:
as §1

Assay [11] is described as follows: Cytotoxicity against human A253 cells after 96 hrs by SRB assay. It is filed as functional, cell-based. In outline: as §1
Assay [12] has as its system A2780. The assay can be described thus: Cytotoxicity against human A2780 cells after 96 hrs by SRB assay. It is filed as functional, cell-based. An outline of the steps:
as §1

The subject of assay [13] is A549. Put plainly: Induction of apoptosis in human A549 cells assessed as appearance of green fluorescent cells at 4 uM after 24 to 48 hrs by acridine orange/ethidium bromide staining based fluorescence microscopy. In kind it is functional, cell-based. An outline of the steps: (§2)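 Approx. 500,000 A549 cells per flask were grown 24 h, then exposed to compound-containing medium for 24–48 h. Cells from the supernatant were pelleted, washed and resuspended in PBS, mixed with AO/EB and examined by fluorescence microscopy. Green fluorescence was scored as apoptotic and red nuclei as necrotic; the read-out is qualitative.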

Assay [14] relates to 8505C. Put plainly: Cytotoxicity against human 8505C cells after 96 hrs by SRB assay. In kind it is functional, cell-based. In outline:
as §1

The test system of assay [15] is A549. Put plainly: Induction of apoptosis in human A549 cells assessed as apoptotic effect at 4 uM after 24 to 48 hrs by trypan blue cell counting analysis. In kind it is functional. In outline:
(§3)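 A549 cells (approx. 500,000 per flask) were grown 24 h, then given compound-containing medium for about 24–48 h. Collected cells were pelleted, washed in PBS and mixed 1:1 with 0.4% trypan blue in PBS, pH 7.2. An automated counter distinguished cells with intact and with damaged membranes. Results are % apoptosis ± standard error, 6 experiments each.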

Assay [16] concerns A549. The assay can be described thus: Induction of apoptosis in human A549 cells assessed as appearance of green fluorescent cells at 20 uM after 24 to 48 hrs by acridine orange/ethidium bromide staining based fluorescence microscopy. In kind it is functional, cell-based. In outline: as §2
For assay [17], the system named is A549. The assay can be described thus: Induction of apoptosis in human A549 cells assessed as apoptotic effect at 20 uM after 24 to 48 hrs by trypan blue cell counting analysis. It is filed as functional. An outline of the steps:
as §3

Assay [18] relates to A549. Put plainly: Induction of apoptosis in human A549 cells assessed as apoptotic effect at 8 uM after 24 to 48 hrs by trypan blue cell counting analysis. It is filed as functional. An outline of the steps: as §3
Assay [19] relates to A549. Put plainly: Induction of apoptosis in human A549 cells assessed as appearance of green fluorescent cells at 8 uM after 24 to 48 hrs by acridine orange/ethidium bromide staining based fluorescence microscopy. It is filed as functional, cell-based. In outline: as §2
Assay [20] deals with A549. Put plainly: Induction of apoptosis in human A549 cells assessed as apoptotic effect at 60 uM after 24 to 48 hrs by trypan blue cell counting analysis. It is filed as functional. In outline: as §3
In assay [21] the test system is A549. The assay can be described thus: Induction of apoptosis in human A549 cells assessed as appearance of green fluorescent cells at 60 uM after 24 to 48 hrs by acridine orange/ethidium bromide staining based fluorescence microscopy. In kind it is functional, cell-based. In outline:
as §2

For assay [22], the system named is A549. The assay can be described thus: Induction of apoptosis in human A549 cells assessed as apoptotic effect at 90 uM after 24 to 48 hrs by trypan blue cell counting analysis. In kind it is functional. In outline: as §3
Assay [23] concerns A549. Put plainly: Induction of apoptosis in human A549 cells assessed as apoptotic effect after 24 to 48 hrs by trypan blue cell counting analysis. It is filed as functional. In outline: as §3

We go through 12 compounds from ChEMBL document CHEMBL2151003, “Synthesis and antitumor activity of ring A modified glycyrrhetinic acid derivatives” (Eur J Med Chem, 2011).

Calls of active or inactive are those of the source. The rule behind the calls is not given here.

In the case of `CC1(C)[C@H](O)CC[C@]2(C)[C@H]3C(=O)C=C4[C@@H]5C[C@@](C)(C(=O)O)CC[C@]5(C)CC[C@@]4(C)[C@]3(C)CC[C@@H]12`, the IC50 in assay [1], in assay [2], in [3], in [4], in [5] and in [6] was above 30 µmol throughout. Moreover, the IC50 in [7], in assay [8], in assay [9], in assay [10] and in assay [11] was above 30 µmol throughout.

Take `COC(=O)[C@@]1(C)CC[C@]2(C)CC[C@]3(C)C(=CC(=O)[C@@H]4[C@@]5(C)CC[C@@H](N)C(C)(C)[C@@H]5CC[C@]43C)[C@@H]2C1`: the IC50 came to 3.42 µmol in assay [12]; 3.33 µmol in [1]; 2.33 µmol in assay [14]; 2.55 µmol in [3]; 2.74 µmol in assay [5]; 3.3 µmol in assay [7]. Moreover, the IC50 in assay [8] was found to be 2.84 µmol; in [10] it was 3.21 µmol; in [11], 2.44 µmol. For the same compound, the result in assay [13] was Active. Also, the Activity in assay [15] is given as 64.88%.

As to `COC(=O)[C@@]1(C)CC[C@]2(C)CC[C@]3(C)C(=CC(=O)[C@@H]4[C@@]5(C)CC[C@H](OC(=O)[C@@H](N)CSSC[C@H](N)C(=O)O[C@H]6CC[C@]7(C)[C@H]8C(=O)C=C9[C@@H]%10C[C@@](C)(C(=O)OC)CC[C@]%10(C)CC[C@@]9(C)[C@]8(C)CC[C@H]7C6(C)C)C(C)(C)[C@@H]5CC[C@]43C)[C@@H]2C1`, in [16], the outcome was Active. In addition, the IC50 in assay [1] is 18.75 µmol; in [14], 15.1 µmol; in [5] it was 24.54 µmol; in [7] it was 22.6 µmol; in assay [8], 16.82 µmol; in [10], above 30 µmol. The same compound displayed an IC50 in assay [11] of 19.07 µmol. For the same compound, the Activity in assay [17] was determined as 40.91%.

As for `COC(=O)[C@@]1(C)CC[C@]2(C)CC[C@]3(C)C(=CC(=O)[C@@H]4[C@@]5(C)CC/C(=N\O)C(C)(C)[C@@H]5CC[C@]43C)[C@@H]2C1`, the IC50 amounted to 6.18 µmol in assay [12]; 17.4 µmol in assay [1]; 17.18 µmol in [14]; 15.95 µmol in [3]; 18.93 µmol in assay [5]; 18.34 µmol in assay [7]. For the same compound, the values for the IC50 in assay [8], in assay [10] and in [11] were 13 µmol, 10.46 µmol and 13.56 µmol, respectively. For the same compound, in assay [16], the result was Active. Moreover, the Activity in assay [17] is listed as 32.43%.

In the case of `CC1(C)C(=O)CC[C@]2(C)[C@H]3C(=O)C=C4[C@@H]5C[C@@](C)(C(=O)O)CC[C@]5(C)CC[C@@]4(C)[C@]3(C)CC[C@@H]12`, the IC50 in assay [1], in assay [2], in [3], in [4], in assay [5] and in assay [6] was above 30 µmol in each case. The IC50 in assay [7], in assay [8], in assay [9], in [10] and in assay [11] was above 30 µmol each time.

Turning to `CC1(C)[C@@H](OC(=O)CNCCCN)CC[C@]2(C)[C@H]3C(=O)C=C4[C@@H]5C[C@@](C)(C(=O)OCc6ccccc6)CC[C@]5(C)CC[C@@]4(C)[C@]3(C)CC[C@@H]12`, the Activity in assay [18] was 80.57%. The IC50 in [1] came out at 4.74 µmol; in [14], 2.07 µmol; in [5], 5.14 µmol; in assay [7] it was 2.99 µmol; in assay [10], 4.96 µmol; in [11] it was 1.96 µmol. Further, in assay [19], the outcome was Active.

Take `CCOC(=O)[C@@]1(C)CC[C@]2(C)CC[C@]3(C)C(=CC(=O)[C@@H]4[C@@]5(C)C[C@H](F)[C@@H](O)C(C)(C)[C@@H]5CC[C@]43C)[C@@H]2C1`: in assay [20], the Activity amounted to 80.32%. Also, the result in assay [21] was Active. The IC50 in assay [1], in assay [2], in assay [3], in assay [4], in assay [5] and in assay [7] was above 30 µmol each time. The IC50 in assay [9] was 24.72 µmol; in assay [10] it was above 30 µmol; in [11], above 30 µmol.

On to `COC(=O)[C@@]1(C)CC[C@]2(C)CC[C@]3(C)C(=CC(=O)[C@@H]4[C@@]5(C)CC[C@H](NC(=O)[C@H](C)N)C(C)(C)[C@@H]5CC[C@]43C)[C@@H]2C1`, for which the IC50 was 5.39 µmol in assay [12]; 5.38 µmol in [1]; 4.46 µmol in assay [14]; 5.08 µmol in [3]; 5.55 µmol in [5]; 5.82 µmol in assay [7]. The values for the IC50 in assay [8], in [10] and in assay [11] were 5.25 µmol, 6.44 µmol and 4.46 µmol, respectively. The Activity in assay [18] was 56.77%. Further, the outcome in [19] was Active.

In the case of `COC(=O)[C@@]1(C)CC[C@]2(C)CC[C@]3(C)C(=CC(=O)[C@@H]4[C@@]5(C)CC[C@H](OC(=O)[C@@H](N)CSCc6ccccc6)C(C)(C)[C@@H]5CC[C@]43C)[C@@H]2C1`, the outcome in assay [16] was Active. The IC50 in [1] is 17.9 µmol; in assay [14] it was 15.45 µmol; in assay [5], 16.78 µmol; in assay [7], 16.72 µmol; in [8], 15.69 µmol; in assay [10], above 30 µmol. The IC50 in assay [11] was found to be 15.84 µmol. Moreover, the Activity in assay [17] came out at 60.64%.

In the case of `CC1(C)[C@@H](O)CC[C@]2(C)[C@H]3C(=O)C=C4[C@@H]5C[C@@](C)(C(=O)O)CC[C@]5(C)CC[C@@]4(C)[C@]3(C)CC[C@@H]12` [ENOXOLONE], in assay [22], the Activity is recorded as 73.73%.

Take `COC(=O)[C@@]1(C)CC[C@]2(C)CC[C@]3(C)C(=CC(=O)[C@@H]4[C@@]5(C)CC/C(=N\OC(=O)[C@H](C)NC(=O)OC(C)(C)C)C(C)(C)[C@@H]5CC[C@]43C)[C@@H]2C1`: the Activity in [23] was determined as 68.54%. The IC50 in assay [12] was 12.03 µmol; in assay [1] it was 15.83 µmol; in assay [14] it was 15.47 µmol; in [3] it was 15.17 µmol; in assay [5] it was 16.49 µmol; in assay [7], 18.99 µmol. Besides, the IC50 in [8] was found to be 14.61 µmol; in assay [10], 19.1 µmol; in [11], 14.12 µmol. The outcome in assay [16] was Active.

In the case of `COC(=O)[C@@]1(C)CC[C@]2(C)CC[C@]3(C)C(=CC(=O)[C@@H]4[C@@]5(C)CC[C@H](N)C(C)(C)[C@@H]5CC[C@]43C)[C@@H]2C1`, the IC50 in assay [12] amounted to 3.32 µmol; in [1], 2.51 µmol; in assay [14], 2.45 µmol; in [3], 2.47 µmol; in [5] it was 2.52 µmol; in assay [7], 2.74 µmol. In addition, the IC50 amounted to 2.62 µmol in assay [8], 2.56 µmol in assay [10] and 2.36 µmol in assay [11]. Also, in assay [13], the outcome was Active. Further, the Activity in [15] was determined as 74.21%.
